Data taken from ChEMBL document CHEMBL4382192, “Discovery of a potent dual ALK and EGFR T790M inhibitor” (Eur J Med Chem, 2017).

Columns and labels:
[1] = test system: BaF3; test: Antiproliferative activity against mouse BAF3 cells assessed as reduction in cell viability after 72 hrs by MTS assay; format: cell-based; settings: BaF3, 72 h
[2] = target: Serine/threonine-protein kinase pim-2 (Homo sapiens) (UniProt Q9P1W9); test: Binding affinity to wild-type human partial length PIM2 (M1 to E291 residues) expressed in bacterial expression system assessed as residual binding level at 1 uM by Kinomescan method relative to control
[3] = target: Cyclin-dependent kinase 9 (Homo sapiens) (UniProt P50750); test: Binding affinity to wild-type human full length CDK9 (M1 to F372 residues) expressed in bacterial expression system assessed as residual binding level at 1 uM by Kinomescan method relative to control
[4] = target: Mitogen-activated protein kinase kinase kinase kinase 2 (Homo sapiens) (UniProt Q12851); test: Binding affinity to wild-type human partial length MAP4K2 (M1 to G318 residues) expressed in mammalian expression system assessed as residual binding level at 1 uM by Kinomescan method relative to control
Sequence of Mitogen-activated protein kinase kinase kinase kinase 2 (Homo sapiens) (Q12851 whole entry, the tested form may be a part): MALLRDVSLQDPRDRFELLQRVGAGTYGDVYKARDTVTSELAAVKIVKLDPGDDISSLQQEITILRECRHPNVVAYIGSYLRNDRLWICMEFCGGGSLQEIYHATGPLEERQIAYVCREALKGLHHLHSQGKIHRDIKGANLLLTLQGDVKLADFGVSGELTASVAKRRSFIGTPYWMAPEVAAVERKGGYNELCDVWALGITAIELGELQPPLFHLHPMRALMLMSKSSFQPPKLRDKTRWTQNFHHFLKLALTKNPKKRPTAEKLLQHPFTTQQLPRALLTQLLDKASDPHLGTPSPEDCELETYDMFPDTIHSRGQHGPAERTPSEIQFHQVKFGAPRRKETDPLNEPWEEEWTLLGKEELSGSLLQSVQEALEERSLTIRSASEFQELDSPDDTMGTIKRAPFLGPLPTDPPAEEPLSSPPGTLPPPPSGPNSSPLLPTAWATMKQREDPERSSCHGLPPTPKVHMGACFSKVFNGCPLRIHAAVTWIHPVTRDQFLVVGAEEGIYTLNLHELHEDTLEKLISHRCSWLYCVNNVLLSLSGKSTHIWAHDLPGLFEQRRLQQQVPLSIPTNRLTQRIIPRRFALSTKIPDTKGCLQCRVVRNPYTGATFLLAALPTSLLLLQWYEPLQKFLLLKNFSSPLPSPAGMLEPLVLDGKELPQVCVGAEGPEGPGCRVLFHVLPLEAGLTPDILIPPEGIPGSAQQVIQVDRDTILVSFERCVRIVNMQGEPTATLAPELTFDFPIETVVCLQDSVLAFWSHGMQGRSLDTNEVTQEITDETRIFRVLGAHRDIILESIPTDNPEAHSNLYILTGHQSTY

[5] = target: Non-receptor tyrosine-protein kinase TYK2 (Homo sapiens) (UniProt P29597); test: Binding affinity to wild-type human partial length TYK2 JH1 catalytic domain (V877 to C1187 residues) expressed in mammalian expression system assessed as residual binding level at 1 uM by Kinomescan method relative to control
[6] = target: Serine/threonine-protein kinase haspin (Homo sapiens) (UniProt Q8TF76); test: Binding affinity to wild-type human partial length HASPIN (I452 to K798 residues) expressed in mammalian expression system assessed as residual binding level at 1 uM by Kinomescan method relative to control
[7] = target: STE20-like serine/threonine-protein kinase (Homo sapiens, UniProt Q9H2G2); test: Inhibition of recombinant full length GST-tagged human SLK expressed in baculovirus expression system by LanthaScreen assay
[8] = target: Tyrosine-protein kinase Mer (Homo sapiens) (UniProt Q12866); test: Binding affinity to wild-type human partial length MERTK (R557 to L884 residues) expressed in bacterial expression system assessed as residual binding level at 1 uM by Kinomescan method relative to control
[9] = target: Epithelial discoidin domain-containing receptor 1 (Homo sapiens) (UniProt Q08345); test: Binding affinity to wild-type human partial length DDR1 (R565 to V876 residues) expressed in bacterial expression system assessed as residual binding level at 1 uM by Kinomescan method relative to control
[10] = target: Cyclin-dependent kinase-like 1 (Homo sapiens) (UniProt Q00532); test: Binding affinity to wild-type human full length CDKL1 (M1 to I358 residues) expressed in mammalian expression system assessed as residual binding level at 1 uM by Kinomescan method relative to control
Sequence of Cyclin-dependent kinase-like 1 (Homo sapiens) (Q00532 whole entry, the tested form may be a part): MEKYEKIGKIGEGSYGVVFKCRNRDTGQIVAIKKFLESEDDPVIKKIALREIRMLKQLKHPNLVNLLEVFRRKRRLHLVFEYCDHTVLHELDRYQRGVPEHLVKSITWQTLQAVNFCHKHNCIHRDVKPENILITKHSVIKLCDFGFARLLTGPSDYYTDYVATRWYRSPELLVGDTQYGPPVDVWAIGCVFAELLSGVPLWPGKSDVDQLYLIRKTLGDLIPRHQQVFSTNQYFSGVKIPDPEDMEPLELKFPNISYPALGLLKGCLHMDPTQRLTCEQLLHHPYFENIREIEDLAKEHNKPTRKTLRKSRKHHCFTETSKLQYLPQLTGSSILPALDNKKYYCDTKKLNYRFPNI

[11] = target: Serine/threonine-protein kinase MARK2 (Homo sapiens) (UniProt Q7KZI7); test: Binding affinity to wild-type human partial length MARK2 (M1 to R450 residues) expressed in bacterial expression system assessed as residual binding level at 1 uM by Kinomescan method relative to control
[12] = target: Ephrin type-B receptor 1 (Homo sapiens) (UniProt P54762); test: Binding affinity to wild-type human partial length EPHB1 (P589 to T911 residues) expressed in bacterial expression system assessed as residual binding level at 1 uM by Kinomescan method relative to control
Sequence of Ephrin type-B receptor 1 (Homo sapiens) (P54762 whole entry, the tested form may be a part): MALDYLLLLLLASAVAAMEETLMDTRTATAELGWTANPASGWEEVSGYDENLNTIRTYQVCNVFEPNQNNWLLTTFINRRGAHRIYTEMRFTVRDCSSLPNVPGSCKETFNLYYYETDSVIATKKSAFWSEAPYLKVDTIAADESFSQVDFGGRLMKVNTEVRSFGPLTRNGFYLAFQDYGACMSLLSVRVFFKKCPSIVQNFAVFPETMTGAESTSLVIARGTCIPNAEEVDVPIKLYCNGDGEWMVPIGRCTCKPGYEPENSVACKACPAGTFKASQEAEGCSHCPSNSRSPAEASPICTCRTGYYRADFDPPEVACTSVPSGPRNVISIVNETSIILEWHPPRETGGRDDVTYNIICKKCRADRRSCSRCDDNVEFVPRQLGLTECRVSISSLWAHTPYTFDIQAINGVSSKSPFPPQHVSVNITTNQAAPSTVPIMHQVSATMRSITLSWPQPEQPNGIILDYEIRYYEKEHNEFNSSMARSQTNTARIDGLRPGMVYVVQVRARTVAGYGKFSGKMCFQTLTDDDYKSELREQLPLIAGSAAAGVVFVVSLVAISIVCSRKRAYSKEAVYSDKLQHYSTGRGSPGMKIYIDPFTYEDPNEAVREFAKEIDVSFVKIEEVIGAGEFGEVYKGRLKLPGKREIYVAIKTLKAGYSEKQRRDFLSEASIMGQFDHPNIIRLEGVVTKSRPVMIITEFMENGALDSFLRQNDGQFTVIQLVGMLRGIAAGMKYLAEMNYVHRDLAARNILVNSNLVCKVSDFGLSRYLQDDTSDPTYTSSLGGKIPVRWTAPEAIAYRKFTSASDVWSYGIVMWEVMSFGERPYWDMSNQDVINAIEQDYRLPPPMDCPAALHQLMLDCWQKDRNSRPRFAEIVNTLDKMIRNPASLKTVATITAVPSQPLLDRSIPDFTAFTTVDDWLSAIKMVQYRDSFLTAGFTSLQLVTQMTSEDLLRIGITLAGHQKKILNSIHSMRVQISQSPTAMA

[13] = target: Hepatocyte growth factor receptor (Homo sapiens) (UniProt P08581); test: Binding affinity to wild-type human partial length MET (D1010 to S1367 residues) expressed in bacterial expression system assessed as residual binding level at 1 uM by Kinomescan method relative to control
[14] = target: Serine/threonine-protein kinase SIK1 (Homo sapiens) (UniProt P57059); test: Binding affinity to wild-type human partial length SIK (M1 to Y304 residues) expressed in bacterial expression system assessed as residual binding level at 1 uM by Kinomescan method relative to control
[15] = test system: Receptor-type tyrosine-protein kinase FLT3 (Homo sapiens), P36888 [N841I]; test: Binding affinity to human partial length FLT3 N841I mutant (V592 to Y969 residues) expressed in bacterial expression system assessed as residual binding level at 1 uM by Kinomescan method relative to control
Procedure, shortened: (§1)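 Kinome-wide selectivity panel run by the KINOMEscan method, with the test compound at a single concentration of 1 μM. Wild-type and mutant kinases were profiled in the same screen.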

[16] = target: Tyrosine-protein kinase FRK (Homo sapiens) (UniProt P42685); test: Binding affinity to wild-type human partial length FRK (A215 to F503 residues) expressed in bacterial expression system assessed as residual binding level at 1 uM by Kinomescan method relative to control
[17] = target: Phosphatidylinositol 4-phosphate 5-kinase type-1 gamma (Homo sapiens) (UniProt O60331); test: Binding affinity to wild-type human partial length PIP5K1C (M1 to T668 residues) expressed in mammalian expression system assessed as residual binding level at 1 uM by Kinomescan method relative to control
[18] = target: Cyclin-dependent kinase 13 (Homo sapiens) (UniProt Q14004); test: Binding affinity to wild-type human partial length CDC2L5 (H675 to S1054 residues) expressed in mammalian expression system assessed as residual binding level at 1 uM by Kinomescan method relative to control
Sequence of Cyclin-dependent kinase 13 (Homo sapiens) (Q14004 whole entry, looked up, the tested form may be a part): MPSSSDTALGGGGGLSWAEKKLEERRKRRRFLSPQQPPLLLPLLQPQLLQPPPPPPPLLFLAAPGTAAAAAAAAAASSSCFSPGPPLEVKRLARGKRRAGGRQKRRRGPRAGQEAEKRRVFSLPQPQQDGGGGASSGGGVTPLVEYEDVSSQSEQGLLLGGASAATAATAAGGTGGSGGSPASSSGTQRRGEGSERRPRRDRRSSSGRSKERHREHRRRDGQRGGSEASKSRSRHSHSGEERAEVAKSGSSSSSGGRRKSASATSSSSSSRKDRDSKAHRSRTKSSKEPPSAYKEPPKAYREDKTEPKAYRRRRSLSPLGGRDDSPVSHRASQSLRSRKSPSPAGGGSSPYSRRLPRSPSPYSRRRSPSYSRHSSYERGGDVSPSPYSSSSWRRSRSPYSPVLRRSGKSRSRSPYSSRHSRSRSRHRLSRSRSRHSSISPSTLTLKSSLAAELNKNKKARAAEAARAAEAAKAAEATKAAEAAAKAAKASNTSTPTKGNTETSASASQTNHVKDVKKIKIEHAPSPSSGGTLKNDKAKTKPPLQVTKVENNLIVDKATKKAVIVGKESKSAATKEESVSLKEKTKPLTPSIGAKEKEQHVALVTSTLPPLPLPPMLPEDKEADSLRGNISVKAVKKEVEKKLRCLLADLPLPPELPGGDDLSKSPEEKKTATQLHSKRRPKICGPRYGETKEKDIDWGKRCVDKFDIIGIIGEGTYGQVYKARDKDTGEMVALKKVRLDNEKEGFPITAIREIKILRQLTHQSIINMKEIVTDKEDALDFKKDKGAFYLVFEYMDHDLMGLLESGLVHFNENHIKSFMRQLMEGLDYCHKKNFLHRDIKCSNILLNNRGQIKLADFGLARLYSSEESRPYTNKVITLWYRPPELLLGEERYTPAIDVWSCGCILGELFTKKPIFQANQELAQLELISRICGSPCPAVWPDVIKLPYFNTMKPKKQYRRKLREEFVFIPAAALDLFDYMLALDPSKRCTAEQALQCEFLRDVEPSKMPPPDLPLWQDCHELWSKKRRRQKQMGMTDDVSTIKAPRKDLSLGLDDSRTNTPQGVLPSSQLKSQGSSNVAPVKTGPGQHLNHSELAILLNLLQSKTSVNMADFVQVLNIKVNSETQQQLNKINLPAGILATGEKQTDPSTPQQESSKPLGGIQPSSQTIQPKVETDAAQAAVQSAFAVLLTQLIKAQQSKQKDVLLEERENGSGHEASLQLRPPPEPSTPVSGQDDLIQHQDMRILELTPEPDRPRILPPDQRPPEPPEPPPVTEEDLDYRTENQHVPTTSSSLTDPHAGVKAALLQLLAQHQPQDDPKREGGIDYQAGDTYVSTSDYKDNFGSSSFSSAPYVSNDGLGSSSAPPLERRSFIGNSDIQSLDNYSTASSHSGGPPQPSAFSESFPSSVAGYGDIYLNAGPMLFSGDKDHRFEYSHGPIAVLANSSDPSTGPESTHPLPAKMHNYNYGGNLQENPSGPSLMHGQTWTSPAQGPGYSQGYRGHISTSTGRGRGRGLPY

[19] = test system: Serine/threonine-protein kinase B-raf (Homo sapiens), P15056 [V600E]; test: Binding affinity to human partial length BRAF V600E mutant (S429 to E741 residues) expressed in mammalian expression system assessed as residual binding level at 1 uM by Kinomescan method relative to control
Sequence of Serine/threonine-protein kinase B-raf (Homo sapiens), P15056 [V600E] (P15056 whole entry V600E, the tested form may be a part): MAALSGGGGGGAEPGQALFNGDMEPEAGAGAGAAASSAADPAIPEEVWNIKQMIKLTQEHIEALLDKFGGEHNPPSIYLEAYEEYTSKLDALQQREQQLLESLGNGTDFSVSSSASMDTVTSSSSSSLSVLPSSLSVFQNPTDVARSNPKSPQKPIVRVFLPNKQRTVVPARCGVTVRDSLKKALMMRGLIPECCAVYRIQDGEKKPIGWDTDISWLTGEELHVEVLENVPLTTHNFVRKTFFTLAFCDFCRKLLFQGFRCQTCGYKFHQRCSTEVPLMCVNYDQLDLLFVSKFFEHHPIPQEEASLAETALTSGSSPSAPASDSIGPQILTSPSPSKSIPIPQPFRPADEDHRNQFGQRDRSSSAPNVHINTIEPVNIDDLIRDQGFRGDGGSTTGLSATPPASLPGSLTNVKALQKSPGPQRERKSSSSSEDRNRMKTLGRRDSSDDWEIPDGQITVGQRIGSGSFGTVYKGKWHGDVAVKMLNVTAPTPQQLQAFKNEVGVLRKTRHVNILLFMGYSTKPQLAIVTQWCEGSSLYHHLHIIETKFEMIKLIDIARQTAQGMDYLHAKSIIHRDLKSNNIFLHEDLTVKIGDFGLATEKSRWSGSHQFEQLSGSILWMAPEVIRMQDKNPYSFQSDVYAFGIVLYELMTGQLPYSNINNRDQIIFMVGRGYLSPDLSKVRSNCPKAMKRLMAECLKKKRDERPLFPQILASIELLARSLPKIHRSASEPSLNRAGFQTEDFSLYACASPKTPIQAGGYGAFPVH

[20] = target: Membrane-associated tyrosine- and threonine-specific cdc2-inhibitory kinase (Homo sapiens) (UniProt Q99640); test: Binding affinity to wild-type human partial length PKMYT1 (A88 to G366 residues) expressed in bacterial expression system assessed as residual binding level at 1 uM by Kinomescan method relative to control
Sequence of Membrane-associated tyrosine- and threonine-specific cdc2-inhibitory kinase (Homo sapiens) (Q99640 whole entry, the tested form may be a part): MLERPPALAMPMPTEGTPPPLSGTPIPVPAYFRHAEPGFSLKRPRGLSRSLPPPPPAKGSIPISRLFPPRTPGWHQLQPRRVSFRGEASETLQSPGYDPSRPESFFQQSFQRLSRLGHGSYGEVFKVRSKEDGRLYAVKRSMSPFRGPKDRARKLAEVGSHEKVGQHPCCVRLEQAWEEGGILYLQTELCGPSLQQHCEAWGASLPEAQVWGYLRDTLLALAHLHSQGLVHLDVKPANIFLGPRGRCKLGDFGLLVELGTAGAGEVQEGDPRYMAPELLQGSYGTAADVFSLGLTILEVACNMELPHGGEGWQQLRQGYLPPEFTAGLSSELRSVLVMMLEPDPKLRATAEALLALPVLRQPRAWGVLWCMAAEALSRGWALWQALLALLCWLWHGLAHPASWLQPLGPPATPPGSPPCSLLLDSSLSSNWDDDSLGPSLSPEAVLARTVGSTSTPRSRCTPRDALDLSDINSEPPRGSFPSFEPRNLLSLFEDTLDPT

[21] = test system: Receptor-type tyrosine-protein kinase FLT3 (Homo sapiens), P36888 [UNDEFINED MUTATION]; test: Binding affinity to human partial length FLT3 ITD mutant expressed in bacterial expression system assessed as residual binding level at 1 uM by Kinomescan method relative to control; procedure, shortened: as §1
[22] = target: Serine/threonine-protein kinase SBK1 (Homo sapiens) (UniProt Q52WX2); test: Binding affinity to wild-type human partial length SBK1 (P23 to P348 residues) expressed in mammalian expression system assessed as residual binding level at 1 uM by Kinomescan method relative to control
[23] = target: Peripheral plasma membrane protein CASK (Homo sapiens) (UniProt O14936); test: Binding affinity to wild-type human partial length CASK (M1 to H315 residues) expressed in mammalian expression system assessed as residual binding level at 1 uM by Kinomescan method relative to control
[24] = Drug uptake in mouse plasma at 10 mg/kg, po after 2 hrs; format: ADME, organism-based
[25] = test system: eIF-2-alpha kinase GCN2 (Homo sapiens), Q9P2K8 [S808G]; test: Binding affinity to wild-type human partial length GCN2 kinase domain 2 (R585 to T1018 residues) S808G mutant expressed in bacterial expression system assessed as residual binding level at 1 uM by Kinomescan method relative to control

`C=CC(=O)Nc1cc(Nc2ncc(Cl)c(Nc3ccccc3S(=O)(=O)C(C)C)n2)c(OC)cc1N(C)CCN(C)C` gave an EC50 [1] of over 5000 nM, an Activity [2] of 100% and an Activity [3] of 80%. It also gave an Activity [4] of 77%, an Activity [5] of 17% and an Activity [6] of 100%. It also gave an IC50 [7] of 58 nM, an Activity [8] of 2.7% and an Activity [9] of 16%. For the same compound, the Activity [10] was 58%, the Activity [11] was 57% and the Activity [12] was 38%. It also gave an Activity [13] of 30%, an Activity [14] of 67% and an Activity [15] of 6.8%. It also gave an Activity [16] of 5.9%, an Activity [17] of 98% and an Activity [18] of 91%. It also gave an Activity [19] of 88%, an Activity [20] of 80% and an Activity [21] of 7.6%. The Activity [22] was 1.9%, the Activity [23] was 95% and the concentration at 2 h [24] was 150 nM. The Activity [25] was 91%.
